Tests used:
Liver = test: Biodistribution in liver of C.B.-17/Icr […] Jcl mouse xenografted with human LNCAP and PC3 cells at 25.9 MBq, iv after 1 hr; format: ADME, organism-based; details: in vivo
Method in brief: (§1)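 ¹²⁵I-labelled tracer given iv by tail vein to mice (22–24 g) bearing LNCaP (left shoulder) and PC-3 (right shoulder) xenografts of about 5–10 mm, grown from 1–5 × 10⁶ cells in 1:1 Matrigel. n=4 per time point; decapitated at 2 min, 30 min, 1, 3, 6 h. Tissues weighed and counted; uptake as %ID/g, mean ± SD.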

Thyroid gland = test: Biodistribution in thyroid of C.B.-17/Icr +/+ Jcl mouse xenografted with human LNCAP and PC3 cells at 25.9 MBq, iv after 6 hrs; format: ADME, organism-based; details: in vivo
Method in brief: (§2)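 Radioiodinated (¹²⁵I) tracer given by tail-vein injection to mice bearing LNCaP (left shoulder) and PC-3 (right shoulder) xenografts, 22–24 g, grown to about 5–10 mm. Groups of n=4 were decapitated at 2 min, 30 min, 1 h, 3 h or 6 h. Tissues were weighed and counted, and uptake was expressed as %ID/g (mean ± SD).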

Lung [1] = test: Biodistribution in lung of C.B.-17/Icr +/+ Jcl mouse xenografted with human LNCAP and PC3 cells at 25.9 MBq, iv after 2 mins; format: ADME, organism-based; details: in vivo; method in brief: as §2
Spleen = test: Biodistribution in spleen of C.B.-17/Icr +/+ Jcl mouse xenografted with human LNCAP and PC3 cells at 25.9 MBq, iv after 6 hrs; format: ADME, organism-based; details: in vivo; method in brief: as §2
Nucleic Acid [2] = test: Ratio of drug level in human LNCAP cells to human PC3 cells xenografted in C.B.-17/Icr […] Jcl mouse at 25.9 MBq, iv after 6 hrs; format: ADME, organism-based; details: in vivo
Stomach = test: Biodistribution in stomach of C.B.-17/Icr +/+ Jcl mouse xenografted with human LNCAP and PC3 cells at 25.9 MBq, iv after 6 hrs; format: ADME, organism-based; details: in vivo; method in brief: as §2
Nucleic Acid [3] = test: Ratio of drug level in human LNCAP cells xenografted in C.B.-17/Icr +/+ Jcl mouse to muscle of C.B.-17/Icr +/+ Jcl mouse xenografted with human LNCAP and PC3 cells at 25.9 MBq, iv after 2 mins; format: ADME, organism-based; details: in vivo
Method in brief: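 Tumor-to-blood and tumor-to-muscle ratios were calculated from %ID/g values in ¹²⁵I-tracer biodistribution in LNCaP/PC-3 xenografted mice. Tail-vein dosing, n=4 per time point, sacrifice at 2 min, 30 min, 1, 3 or 6 h.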

Intestine [4] = test: Biodistribution in intestine of C.B.-17/Icr +/+ Jcl mouse xenografted with human LNCAP and PC3 cells at 25.9 MBq, iv after 3 hrs; format: ADME, organism-based; details: in vivo; method in brief: as §1
Nucleic Acid [5] = test: Ratio of drug level in human PC3 cells xenografted in C.B.-17/Icr +/+ Jcl mouse to muscle of C.B.-17/Icr +/+ Jcl mouse xenografted with human LNCAP and PC3 cells at 25.9 MBq, iv after 30 mins; format: ADME, organism-based; details: in vivo, 0.5 h
Method in brief: (§3)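 Mice (22–24 g) carried PC-3 (right shoulder) and LNCaP (left shoulder) tumors, raised by injecting 1–5 × 10⁶ cells in 1:1 PBS/Matrigel and used at about 5–10 mm diameter. [¹²⁵I]-tracer was given via the tail vein, n=4 per time point, and mice were decapitated at 2 min, 30 min, 1, 3 or 6 h. Tissues were weighed and γ-counted as %ID/g. Tumor/blood and tumor/muscle ratios were taken from %ID/g, mean ± SD.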

Blood [6] = test: Biodistribution in blood of C.B.-17/Icr +/+ Jcl mouse xenografted with human LNCAP and PC3 cells at 25.9 MBq, iv after 2 mins; format: ADME, organism-based; details: in vivo; method in brief: as §1
Muscle tissue [7] = test: Biodistribution in muscle of C.B.-17/Icr +/+ Jcl mouse xenografted with human LNCAP and PC3 cells at 25.9 MBq, iv after 1 hr; format: ADME, organism-based; details: in vivo; method in brief: as §2
Nucleic Acid [8] = test: Ratio of drug level in human LNCAP cells to human PC3 cells xenografted in C.B.-17/Icr […] Jcl mouse at 25.9 MBq, iv after 1 hr; format: ADME, organism-based; details: in vivo
Intestine [9] = test: Biodistribution in intestine of C.B.-17/Icr +/+ Jcl mouse xenografted with human LNCAP and PC3 cells at 25.9 MBq, iv after 30 mins; format: ADME, organism-based; details: in vivo, 0.5 h; method in brief: as §1
[10] = Ratio of drug level in human PC3 cells xenografted in C.B.-17/Icr +/+ Jcl mouse to blood of C.B.-17/Icr +/+ Jcl mouse xenografted with human LNCAP and PC3 cells at 25.9 MBq, iv after 1 hr; format: ADME, organism-based; details: PC3 tumour xenograft relative to blood; method in brief: as §3
LNCaP = test: Biodistribution in LNCAP cells in C.B.-17/Icr +/+ Jcl mouse xenografted with human LNCAP and PC3 cells at 25.9 MBq, iv after 3 hrs; format: ADME, organism-based; details: in vivo; method in brief: as §1
Blood [11] = test: Biodistribution in blood of C.B.-17/Icr scid/scid Jcl mouse xenografted with human LNCAP and PC3 cells at 25.9 MBq, iv after 2 mins; format: ADME, organism-based; details: in vivo
Lung [12] = test: Biodistribution in lung of C.B.-17/Icr +/+ Jcl mouse xenografted with human LNCAP and PC3 cells at 25.9 MBq, iv after 1 hr; format: ADME, organism-based; details: in vivo; method in brief: as §2
Nucleic Acid [13] = test: Ratio of drug level in human PC3 cells xenografted in C.B.-17/Icr +/+ Jcl mouse to muscle of C.B.-17/Icr +/+ Jcl mouse xenografted with human LNCAP and PC3 cells at 25.9 MBq, iv after 1 hr; format: ADME, organism-based; details: in vivo; method in brief: as §3
Serum = test: Drug degradation in C.B.-17/Icr +/+ Jcl mouse serum after 6 hrs; format: ADME, cell-free
Method in brief: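 Serum came from heart blood of isoflurane-anesthetized male C.B.-17/Icr +/+ mice (20–22 g), centrifuged at 1,500 × g and stored at −80 °C. ¹²⁵I tracer was incubated in serum at 37 °C, then methanol was added. The sample was centrifuged at 5,000 × g, passed through a 0.45 μm filter, and analyzed by radio-HPLC for intact tracer versus degradation peaks.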

Kidney = test: Biodistribution in kidney of C.B.-17/Icr […] Jcl mouse xenografted with human LNCAP and PC3 cells at 25.9 MBq, iv after 1 hr; format: ADME, organism-based; details: in vivo; method in brief: as §1
PC-3 = test: Biodistribution in PC3 cells in C.B.-17/Icr +/+ Jcl mouse xenografted with human LNCAP and PC3 cells at 25.9 MBq, iv after 2 mins; format: ADME, organism-based; details: in vivo; method in brief: as §1
Muscle tissue [14] = test: Biodistribution in muscle of C.B.-17/Icr +/+ Jcl mouse xenografted with human LNCAP and PC3 cells at 25.9 MBq, iv after 30 mins; format: ADME, organism-based; details: in vivo, 0.5 h; method in brief: as §2
Nucleic Acid [15] = test: Ratio of drug level in human LNCAP cells to human PC3 cells xenografted in C.B.-17/Icr […] Jcl mouse at 25.9 MBq, iv after 2 mins; format: ADME, organism-based; details: in vivo
[16] = biological target: Glutamate carboxypeptidase 2 (Homo sapiens, UniProt Q04609); test: Binding affinity to PSMA in human LNCaP cells after 1 hr by gamma counting; format: cell-based
Chain of Glutamate carboxypeptidase 2 (Q04609 whole entry): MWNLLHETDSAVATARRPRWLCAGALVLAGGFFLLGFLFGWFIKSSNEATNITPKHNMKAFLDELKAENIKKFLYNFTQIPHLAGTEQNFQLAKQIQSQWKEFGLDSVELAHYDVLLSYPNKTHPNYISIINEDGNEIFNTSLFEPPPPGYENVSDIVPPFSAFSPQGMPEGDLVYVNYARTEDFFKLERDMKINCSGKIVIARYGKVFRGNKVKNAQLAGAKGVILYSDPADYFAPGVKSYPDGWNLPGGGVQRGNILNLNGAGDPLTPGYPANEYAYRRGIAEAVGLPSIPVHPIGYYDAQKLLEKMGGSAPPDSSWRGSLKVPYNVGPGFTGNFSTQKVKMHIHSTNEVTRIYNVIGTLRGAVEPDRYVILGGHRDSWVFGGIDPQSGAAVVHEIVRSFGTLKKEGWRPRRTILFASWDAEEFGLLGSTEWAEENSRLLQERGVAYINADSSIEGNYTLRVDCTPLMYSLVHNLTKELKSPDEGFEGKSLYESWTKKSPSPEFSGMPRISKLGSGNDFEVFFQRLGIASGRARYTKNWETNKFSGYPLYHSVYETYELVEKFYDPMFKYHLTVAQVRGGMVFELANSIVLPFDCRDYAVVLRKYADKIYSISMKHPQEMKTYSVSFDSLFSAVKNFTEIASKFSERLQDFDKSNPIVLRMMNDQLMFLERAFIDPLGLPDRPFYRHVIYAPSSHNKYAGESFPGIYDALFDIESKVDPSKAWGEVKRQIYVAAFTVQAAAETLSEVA
Method in brief: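 LNCaP cells plated at 4 × 10⁵ cells/well and grown 48 h (37 °C/5% CO₂), then washed with RPMI 1640 containing 0.5% BSA. Saturation binding used ¹²⁵I-labelled ligand (specific activity 81.4 kBq/nmol), 1 h at 37 °C; nonspecific binding measured with 100 µM non-radioactive iodinated compound. Cells washed, lysed in 0.2 N NaOH, gamma-counted; Kd from Scatchard plots.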

Q: What does the source list for `O=C(O)CC[C@H](NC(=O)N[C@@H](CSC1CC(=O)N(CCCC[C@H](NC(=O)CNC(=O)c2cccc([125I])c2)C(=O)O)C1=O)C(=O)O)C(=O)O` (some centres undefined)?
A: Drug uptake (Liver): 13.9 % ID/g; Drug uptake (Thyroid gland): 0.02 %ID; Drug uptake (Lung [1]): 6.8 % ID/g; Drug uptake (Spleen): 9.7 % ID/g; Ratio (Nucleic Acid [2]): 36.8; Drug uptake (Stomach): 0.7 %ID; Ratio (Nucleic Acid [3]): 2.9; Drug uptake (Intestine [4]): 5.8 % ID/g; Ratio (Nucleic Acid [5]): 1.6; Drug uptake (Blood [6]): 7.4 % ID/g; Drug uptake (Muscle tissue [7]): 0.5 % ID/g; Ratio (Nucleic Acid [8]): 9.6; Drug uptake (Intestine [9]): 11.2 % ID/g; Kp at 1 h [10]: 0.7; Drug uptake (LNCaP): 9.5 % ID/g; Drug uptake (Blood [11]): 8.9 % ID/g; Drug uptake (Lung [12]): 2.5 % ID/g; Ratio (Nucleic Acid [13]): 1.6; Stability (Serum): Stable; Drug uptake (Kidney): 92.8 % ID/g; Drug uptake (PC-3): 2.7 % ID/g; Drug uptake (Muscle tissue [14]): 0.6 % ID/g; Ratio (Nucleic Acid [15]): 1.5; Kd [16]: 7.8 nM
